Assay results as given in ChEMBL document CHEMBL1136149, “Design, synthesis and antimalarial activity of novel, quinoline-based, zinc metallo-aminopeptidase inhibitors” (Bioorg Med Chem Lett, 2003).

Legend:
Plasmodium falciparum [1] = assay: Inhibitory activity against Plasmodium falciparum Zinc-aminopeptidase PfA-M1 at 10 uM; assay type: functional
Outline: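 Native purified PfA-M1, diluted 10-fold in 25 mM Tris-HCl pH 7.4. Enzyme pre-incubated 10 min at rt with inhibitor (10 µM final, DMSO present), then Leu-pNA substrate added. Kinetics followed at 405 nm. Initial velocities normalized to the no-inhibitor control (Vmax). Single-point percent inhibition (Z' 0.82). Bestatin as reference.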

Plasmodium falciparum [2] = assay: Inhibitory activity against Plasmodium falciparum FcB1
Aminopeptidase N = biological target: T1, Aminopeptidase N (Plasmodium falciparum FcB1/Columbia, UniProt O96935); assay: Inhibitory activity for Plasmodium falciparum Zinc aminopeptidase
T1 sequence (O96935 whole entry): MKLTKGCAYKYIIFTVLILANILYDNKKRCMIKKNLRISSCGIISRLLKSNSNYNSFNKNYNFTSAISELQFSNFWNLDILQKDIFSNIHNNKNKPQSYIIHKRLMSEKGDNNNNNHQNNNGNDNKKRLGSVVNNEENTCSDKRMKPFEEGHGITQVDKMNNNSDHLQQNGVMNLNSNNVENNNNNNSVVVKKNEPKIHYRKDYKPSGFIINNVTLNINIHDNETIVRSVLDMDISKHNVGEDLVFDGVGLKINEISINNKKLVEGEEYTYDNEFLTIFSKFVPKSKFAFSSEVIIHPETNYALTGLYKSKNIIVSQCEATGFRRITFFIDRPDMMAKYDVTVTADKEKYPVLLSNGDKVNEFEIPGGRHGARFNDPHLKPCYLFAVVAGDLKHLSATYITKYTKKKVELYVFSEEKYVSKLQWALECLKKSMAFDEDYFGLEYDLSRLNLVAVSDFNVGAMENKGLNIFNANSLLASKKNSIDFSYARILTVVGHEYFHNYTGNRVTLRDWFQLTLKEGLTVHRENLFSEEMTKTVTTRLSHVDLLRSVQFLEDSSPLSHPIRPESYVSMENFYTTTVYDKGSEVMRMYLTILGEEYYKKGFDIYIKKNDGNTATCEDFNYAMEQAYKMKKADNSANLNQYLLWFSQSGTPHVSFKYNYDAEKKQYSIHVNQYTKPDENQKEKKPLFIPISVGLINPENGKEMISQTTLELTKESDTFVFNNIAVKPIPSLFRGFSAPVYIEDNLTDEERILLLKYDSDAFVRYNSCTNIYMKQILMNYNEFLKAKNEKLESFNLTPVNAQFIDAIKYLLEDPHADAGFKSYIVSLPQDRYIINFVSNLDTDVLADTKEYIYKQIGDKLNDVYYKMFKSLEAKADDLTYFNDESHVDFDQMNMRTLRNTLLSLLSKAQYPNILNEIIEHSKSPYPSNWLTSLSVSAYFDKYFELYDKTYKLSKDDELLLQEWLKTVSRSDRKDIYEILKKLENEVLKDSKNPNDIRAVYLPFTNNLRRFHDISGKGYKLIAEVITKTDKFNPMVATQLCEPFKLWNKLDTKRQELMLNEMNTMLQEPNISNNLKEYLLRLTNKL

Row | IC50 (Plasmodium falciparum [2]) [nM] | Structure (SMILES) | inhibition at 10 µM (Plasmodium falciparum [1]) [%] | IC50 (Aminopeptidase N) [nM]
1 | 151 | CC(C)CC(C(=O)NO)C(=O)N(CCCN1CCN(CCCNc2ccnc3cc(Cl)ccc23)CC1)CC(C)C (centres undefined) | – | –
2 | 317 | CC(C)CN(CCCN1CCN(CCCNc2ccnc3cc(Cl)ccc23)CC1)C(=O)CC(=O)NO | – | 854
3 | 29000 | CC(C)C[C@H](NC(=O)[C@@H](O)[C@H](N)Cc1ccccc1)C(=O)O [UBENIMEX] | – | –

Row | Structure (SMILES) | IC50 (Plasmodium falciparum [2]) [nM] | inhibition at 10 µM (Plasmodium falciparum [1]) [%] | IC50 (Aminopeptidase N) [nM]
4 | O=C(O)CCC(=O)N(CCCN1CCN(CCCNc2ccnc3cc(Cl)ccc23)CC1)CC1CC1 | 1380 | 22 | > 10000
5 | NCCC(=O)N(CCCN1CCN(CCCNc2ccnc3cc(Cl)ccc23)CC1)CC1CC1 | 398 | – | 21000
